Measured values published in ChEMBL document CHEMBL1137343, “4-arylazo-3,5-diamino-1H-pyrazole CDK inhibitors: SAR study, crystal structure in complex with CDK2, selectivity, and cellular effects” (J Med Chem, 2006).
pIC50, pKi: −log10 of the molar value. Activity calls are given as the source filed them. No cut-off for these calls is given here.

Experiments:
[1] = system: MCF7; experiment: Decrease in pRb phosphorylation in MCF7 cells after 24 hrs at 25 uM; format: functional, cell-based; settings: Homo sapiens
In short: (§1)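 MCF7 cells were treated 24 h, lysed in Laemmli buffer and run on 10% SDS-PAGE. Proteins were blotted to nitrocellulose; loading checked with Ponceau-S; blocked with 5% milk in PBS-Tween. Specific antibodies applied overnight (pRb phosphosites Ser780, Ser807, Thr821; p53; p21WAF1), then peroxidase secondary at 1:2000 with ECL detection.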

[2] = target: Serine/threonine-protein kinase Chk1 (Homo sapiens) (UniProt O14757); experiment: Activity of CHK1 at 10 uM
In short: (§2)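 Radiometric kinase assay at 10 µM inhibitor, run in duplicate. c-Abl, CHK1, GSK3β, p70S6K, PKA and PKBα were run in 8 mM MOPS pH 7.0 with 0.2 mM EDTA. MAPK1 and SAPK2α were run in 25 mM Tris pH 7.5 with 0.02 mM EGTA. CK2 was run in 20 mM HEPES pH 7.6, 0.15 M NaCl, 0.1 mM EDTA, 2 mM DTT and 0.1% Triton X-100. All had 10 mM Mg-acetate, 10 µM ATP, [γ-33P]ATP and a peptide substrate; 40 min; H3PO4 stop; P30 filter; scintillation counting.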

[3] = system: HT-29; experiment: Inhibition of GAPDH mRNA synthesis in HT29 cells measured as number of copies per 10^6 cells by RT PCR at 50 uM after 6 hrs; format: functional, Homo sapiens
In short: (§3)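 HT-29 cells (5 × 10⁶) treated for 3, 6 or 12 h; total RNA extracted with TRI reagent, 3 µg reverse transcribed with random primers and M-MLV RT (42 °C, 60 min). Absolute transcript copies quantified by TaqMan real-time PCR, 50 cycles, against diluted gene-specific amplicon standards (30–1 000 000 copies); duplicate PCR per sample; values are means of four determinations ± SD.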

[4] = system: HT-29; experiment: Cell cycle arrest in HT29 cells by accumulation at G2/M phase at 50 uM after 3 hrs; format: functional, Homo sapiens
In short: (§4)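 Subconfluent, asynchronous HT-29 cells were treated 3, 6 or 12 h, then pulsed with 10 µM BrdU for 30 min at 37 °C. Cells were fixed in ice-cold 70% ethanol, DNA denatured in 2 M HCl and neutralised with borate. Staining used FITC anti-BrdU, then propidium iodide (0.1 mg/mL) with RNase A. Analysis by flow cytometry with 488 nm laser.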

[5] = target: Ribosomal protein S6 kinase (P70S6K) (Homo sapiens) (UniProt Q9UBS0+P23443); experiment: Activity of P70S6K at 10 uM; format: protein-complex assay; in short: as §2
[6] = target: T1, Cyclin-dependent kinase 2/cyclin E (Homo sapiens, UniProt P24941); experiment: Inhibition of CDK2/Cyclin E in presence of 100 uM ATP; format: protein-complex assay
[7] = target: Cyclin-dependent kinase 2/cyclin A (Homo sapiens, UniProt P24941); experiment: Inhibition of CDK2/Cyclin A in presence of 100 uM ATP; format: protein-complex assay
[8] = target: Glycogen synthase kinase-3 beta (Homo sapiens) (UniProt P49841); experiment: Activity of GSK3-beta at 10 uM; in short: as §2
[9] = system: HT-29; experiment: Cell cycle arrest in HT29 cells by accumulation at G0/G1 phase at 50 uM after 12 hrs; format: functional, Homo sapiens; in short: as §4
[10] = system: MCF7; experiment: Viability of MCF7 cells at 100 uM; format: functional, Homo sapiens
In short: (§5)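 Cells grown in DMEM with 10% FCS and 4 mM glutamine at 37 °C, plated in 96-well format, preincubated 12 h, then exposed 72 h. Live cells measured by Calcein AM (1 h) fluorescence at 485/538 nm; % viable cells given at 100 µM compound.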

[11] = system: HT-29; experiment: Inhibition of EpCAM mRNA synthesis in HT29 cells measured as number of copies per 10^6 cells by RT PCR at 50 uM after 12 hrs; format: functional, Homo sapiens; in short: as §3
[12] = system: HOS; experiment: Viability of HOS cells at 100 uM; format: functional, Homo sapiens; in short: as §5
[13] = target: Cyclin-dependent kinase 1/cyclin B (Homo sapiens, UniProt P06493); experiment: Inhibition of CDK1/Cyclin B in presence of 100 uM ATP; format: protein-complex assay
[14] = target: Tyrosine-protein kinase ABL1 (Homo sapiens) (UniProt P00519); experiment: Activity of c-ABL at 10 uM; in short: as §2
[15] = system: HT-29; experiment: Inhibition of EpCAM mRNA synthesis in HT29 cells measured as number of copies per 10^6 cells by RT PCR at 50 uM after 6 hrs; format: functional, Homo sapiens; in short: as §3
[16] = system: HT-29; experiment: Cell cycle arrest in HT29 cells by accumulation at G2/M phase at 50 uM after 12 hrs; format: functional, Homo sapiens; in short: as §4
[17] = target: RAC-alpha serine/threonine-protein kinase (Homo sapiens) (UniProt P31749); experiment: Activity of PKBalpha at 10 uM; in short: as §2
[18] = system: HT-29; experiment: Cell cycle arrest in HT29 cells by accumulation at G0/G1 phase at 50 uM after 3 hrs; format: functional, Homo sapiens; in short: as §4
[19] = system: MCF7 (Homo sapiens); experiment: Reduction of RNA polymerase 2 CTD phosphorylation in MCF7 cells after 24 hrs
[20] = target: Cyclin-dependent kinase 7/ cyclin H (Homo sapiens, UniProt P50613); experiment: Inhibition of CDK7/Cyclin H in presence of 100 uM ATP; format: protein-complex assay
[21] = system: HT-29; experiment: Cell cycle arrest in HT29 cells by accumulation at S phase at 50 uM after 3 hrs; format: functional, Homo sapiens; in short: as §4
[22] = system: HT-29; experiment: Inhibition of GAPDH mRNA synthesis in HT29 cells measured as number of copies per 10^6 cells by RT PCR at 50 uM after 3 hrs; format: functional, Homo sapiens; in short: as §3
[23] = system: HT-29; experiment: Inhibition of CEA mRNA synthesis in HT29 cells measured as number of copies per 10^6 cells by RT PCR at 50 uM after 12 hrs; format: functional, Homo sapiens
In short: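 HT-29 cells were treated 3, 6 or 12 h; total RNA extracted with TRI reagent. 3 µg RNA reverse-transcribed with random primers and M-MLV RT at 42 °C for 60 min. CEA transcripts quantified by TaqMan real-time PCR: 50 cycles of 95 °C 15 s and 65 °C 15 s. Absolute copies came from amplicon standards of 30 to 10^6 copies, expressed per 10^6 cells. Samples run in duplicate PCR; values average of four determinations ± SD.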

[24] = target: Mitogen-activated protein kinase 14 (Homo sapiens) (UniProt Q16539); experiment: Activity of SAPK2-alpha at 10 uM; in short: as §2
[25] = system: HT-29; experiment: Cell cycle arrest in HT29 cells by accumulation at G0/G1 phase at 50 uM after 6 hrs; format: functional, Homo sapiens; in short: as §4
[26] = target: T1, Cyclin-dependent kinase 2/cyclin E; experiment: Inhibition of CDK2/Cyclin E; format: protein-complex assay; settings: read-out: Ki app
In short: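 CDK2-cyclin E made in Sf9 insect cells co-infected with baculoviral constructs, purified on NiNTA. Assayed with 1 mg/mL histone H1, 15 µM ATP plus 0.05 µCi [γ-33P]ATP, in 50 mM HEPES, 10 mM MgCl2, 5 mM EGTA, 10 mM 2-glycerolphosphate, 1 mM NaF, 1 mM DTT, pH 7.4. Activity expressed as percentage of maximum; IC50 taken from dose-response curves.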

[27] = target: Mitogen-activated protein kinase 1 (Homo sapiens) (UniProt P28482); experiment: Activity of MAPK1 at 10 uM; in short: as §2
[28] = system: MCF7; experiment: Decrease in pRb phosphorylation in MCF7 cells after 24 hrs at 50 uM; format: functional, cell-based; settings: Homo sapiens; in short: as §1

Sequence of Glycogen synthase kinase-3 beta (Homo sapiens) (P49841 whole entry, looked up): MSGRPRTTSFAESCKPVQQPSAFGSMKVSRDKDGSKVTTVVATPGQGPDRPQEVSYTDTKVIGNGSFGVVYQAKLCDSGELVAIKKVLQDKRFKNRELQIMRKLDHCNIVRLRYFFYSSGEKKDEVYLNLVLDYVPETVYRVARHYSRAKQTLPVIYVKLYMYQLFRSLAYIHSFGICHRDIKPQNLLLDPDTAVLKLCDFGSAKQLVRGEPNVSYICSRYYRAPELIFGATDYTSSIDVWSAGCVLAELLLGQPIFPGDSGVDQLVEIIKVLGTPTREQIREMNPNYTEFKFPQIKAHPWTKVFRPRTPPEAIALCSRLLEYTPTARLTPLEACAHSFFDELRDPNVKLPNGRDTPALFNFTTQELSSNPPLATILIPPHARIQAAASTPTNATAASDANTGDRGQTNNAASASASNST
Sequence of Mitogen-activated protein kinase 1 (Homo sapiens) (P28482 whole entry): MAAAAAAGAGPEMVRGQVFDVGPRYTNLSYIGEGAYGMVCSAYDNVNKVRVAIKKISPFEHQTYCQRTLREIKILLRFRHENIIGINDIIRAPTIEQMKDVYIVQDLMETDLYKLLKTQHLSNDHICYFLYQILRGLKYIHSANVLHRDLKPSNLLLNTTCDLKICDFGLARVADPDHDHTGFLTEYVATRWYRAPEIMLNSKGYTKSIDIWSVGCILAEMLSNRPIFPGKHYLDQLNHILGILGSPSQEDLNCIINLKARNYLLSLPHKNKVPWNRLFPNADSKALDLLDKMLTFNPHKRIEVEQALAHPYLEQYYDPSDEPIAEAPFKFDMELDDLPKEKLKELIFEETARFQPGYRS
Sequence of Mitogen-activated protein kinase 14 (Homo sapiens) (Q16539 whole entry): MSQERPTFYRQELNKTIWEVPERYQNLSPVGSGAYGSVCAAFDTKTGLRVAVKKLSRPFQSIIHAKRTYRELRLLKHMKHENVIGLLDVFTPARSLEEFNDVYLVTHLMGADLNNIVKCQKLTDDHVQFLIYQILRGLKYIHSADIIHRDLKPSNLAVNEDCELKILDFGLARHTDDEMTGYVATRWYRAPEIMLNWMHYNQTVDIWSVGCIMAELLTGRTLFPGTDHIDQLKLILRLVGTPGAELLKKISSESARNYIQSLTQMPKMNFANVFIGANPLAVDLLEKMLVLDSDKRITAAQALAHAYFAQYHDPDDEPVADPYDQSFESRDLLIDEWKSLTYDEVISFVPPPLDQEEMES
Sequence of RAC-alpha serine/threonine-protein kinase (Homo sapiens) (P31749 whole entry): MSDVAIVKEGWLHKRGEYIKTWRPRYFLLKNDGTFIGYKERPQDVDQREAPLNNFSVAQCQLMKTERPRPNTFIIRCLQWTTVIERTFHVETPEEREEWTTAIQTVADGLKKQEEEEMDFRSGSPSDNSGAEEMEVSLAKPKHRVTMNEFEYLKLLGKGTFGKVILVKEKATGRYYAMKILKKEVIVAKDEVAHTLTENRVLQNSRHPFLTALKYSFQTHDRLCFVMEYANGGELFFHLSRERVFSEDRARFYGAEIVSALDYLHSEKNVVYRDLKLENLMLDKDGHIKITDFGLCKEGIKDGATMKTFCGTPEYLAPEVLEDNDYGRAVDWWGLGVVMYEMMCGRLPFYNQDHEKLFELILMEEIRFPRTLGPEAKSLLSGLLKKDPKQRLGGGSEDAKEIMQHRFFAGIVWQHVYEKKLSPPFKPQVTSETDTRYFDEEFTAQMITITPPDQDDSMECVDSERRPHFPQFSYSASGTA
Sequence of Tyrosine-protein kinase ABL1 (Homo sapiens) (P00519 whole entry): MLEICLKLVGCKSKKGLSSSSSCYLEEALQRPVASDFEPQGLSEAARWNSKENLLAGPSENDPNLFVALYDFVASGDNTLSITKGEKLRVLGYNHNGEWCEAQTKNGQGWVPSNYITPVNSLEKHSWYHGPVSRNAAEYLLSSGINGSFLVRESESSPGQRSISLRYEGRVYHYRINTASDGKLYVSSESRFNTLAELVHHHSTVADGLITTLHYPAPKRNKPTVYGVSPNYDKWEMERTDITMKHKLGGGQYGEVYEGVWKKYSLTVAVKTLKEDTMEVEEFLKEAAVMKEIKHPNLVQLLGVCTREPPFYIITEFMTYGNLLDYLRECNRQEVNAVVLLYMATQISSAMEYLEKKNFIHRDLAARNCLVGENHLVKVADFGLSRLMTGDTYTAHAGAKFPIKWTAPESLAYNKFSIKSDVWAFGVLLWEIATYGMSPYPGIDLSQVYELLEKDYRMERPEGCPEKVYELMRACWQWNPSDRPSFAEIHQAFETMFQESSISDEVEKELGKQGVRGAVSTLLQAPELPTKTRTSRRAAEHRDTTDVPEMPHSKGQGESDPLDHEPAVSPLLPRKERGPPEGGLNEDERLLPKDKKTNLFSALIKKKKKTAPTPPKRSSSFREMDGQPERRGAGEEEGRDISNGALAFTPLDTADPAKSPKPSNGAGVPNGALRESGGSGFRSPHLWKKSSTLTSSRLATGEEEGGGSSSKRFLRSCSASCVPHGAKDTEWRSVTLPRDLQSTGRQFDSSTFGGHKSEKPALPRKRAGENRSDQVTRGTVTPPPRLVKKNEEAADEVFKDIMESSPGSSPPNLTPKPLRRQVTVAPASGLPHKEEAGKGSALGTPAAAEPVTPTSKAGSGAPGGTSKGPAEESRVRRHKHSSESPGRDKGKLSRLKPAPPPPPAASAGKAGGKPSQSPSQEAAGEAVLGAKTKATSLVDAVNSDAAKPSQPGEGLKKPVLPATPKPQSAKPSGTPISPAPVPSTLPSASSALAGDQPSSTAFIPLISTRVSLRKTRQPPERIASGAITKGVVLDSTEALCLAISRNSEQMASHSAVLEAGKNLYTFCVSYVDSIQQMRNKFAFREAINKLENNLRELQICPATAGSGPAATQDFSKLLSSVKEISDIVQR
Sequence of Cyclin-dependent kinase 7/ cyclin H (P51946 whole entry): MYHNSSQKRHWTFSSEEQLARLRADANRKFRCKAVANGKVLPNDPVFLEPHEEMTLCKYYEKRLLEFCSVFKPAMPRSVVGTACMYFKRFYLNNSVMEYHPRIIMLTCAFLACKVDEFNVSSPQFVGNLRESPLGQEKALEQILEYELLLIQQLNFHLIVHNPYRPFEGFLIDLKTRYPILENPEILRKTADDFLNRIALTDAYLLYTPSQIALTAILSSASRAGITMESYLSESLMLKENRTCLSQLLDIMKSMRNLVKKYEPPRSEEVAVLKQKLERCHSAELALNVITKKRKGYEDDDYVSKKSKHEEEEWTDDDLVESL
Sequence of Cyclin-dependent kinase 7/ cyclin H (P50613 whole entry): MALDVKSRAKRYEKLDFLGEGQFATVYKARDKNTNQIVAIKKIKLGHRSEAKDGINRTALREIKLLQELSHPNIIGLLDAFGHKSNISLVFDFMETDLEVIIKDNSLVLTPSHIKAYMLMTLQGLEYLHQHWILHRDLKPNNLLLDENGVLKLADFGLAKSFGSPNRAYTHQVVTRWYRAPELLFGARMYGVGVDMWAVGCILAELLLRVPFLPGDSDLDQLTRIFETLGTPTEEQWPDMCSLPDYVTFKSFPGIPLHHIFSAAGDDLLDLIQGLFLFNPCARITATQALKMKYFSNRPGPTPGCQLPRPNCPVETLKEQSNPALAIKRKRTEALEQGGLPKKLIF
Sequence of Serine/threonine-protein kinase Chk1 (Homo sapiens) (O14757 whole entry): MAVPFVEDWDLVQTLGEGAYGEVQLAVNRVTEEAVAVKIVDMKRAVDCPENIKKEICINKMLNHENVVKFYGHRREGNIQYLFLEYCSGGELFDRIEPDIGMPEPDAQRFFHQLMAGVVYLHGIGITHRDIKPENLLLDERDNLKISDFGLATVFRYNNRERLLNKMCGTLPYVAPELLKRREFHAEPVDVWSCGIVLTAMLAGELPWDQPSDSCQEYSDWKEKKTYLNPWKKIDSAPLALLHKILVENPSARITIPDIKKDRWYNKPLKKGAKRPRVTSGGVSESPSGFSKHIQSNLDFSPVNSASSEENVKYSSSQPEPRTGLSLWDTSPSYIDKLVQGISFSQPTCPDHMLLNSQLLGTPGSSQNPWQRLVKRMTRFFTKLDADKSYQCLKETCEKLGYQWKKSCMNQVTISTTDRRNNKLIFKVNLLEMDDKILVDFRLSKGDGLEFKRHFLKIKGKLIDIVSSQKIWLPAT

residual activity [2]: 89% | residual activity [5]: 51% | pIC50 [6]: 4.70 | pIC50 [7]: 4.16 | residual activity [8]: 81% | pIC50 [13]: 4.36 | residual activity [14]: 84% | residual activity [17]: 100% | pIC50 [20]: 4.59 | residual activity [24]: 82% | pKi [26]: 4.88 | residual activity [27]: 99%
SMILES: Nc1n[nH]c(N)c1/N=N/c1ccc(O)cc1
Activity [1]: Active | Activity [3]: 3785908 | Activity [4]: 11.4% | Activity [9]: 27.2% | Activity [10]: 20% | Activity [11]: 2951620 | Activity [12]: 22% | Activity [15]: 5069600 | Activity [16]: 6.8% | Activity [18]: 32.9% | Activity [19]: Active | Activity [21]: 55.7% | Activity [22]: 3342533 | Activity [23]: 12005 | Activity [25]: 35.9% | Activity [28]: Active
